Broadly, the ED50 is the midpoint of the dose-response relation. For orientation: TD50 means the dose at which the toxic effect under study appears in half of the subjects.

This is an account of results in ChEMBL document CHEMBL1177876, “Design and synthesis of 10-alkoxy-5, 6-dihydro-triazolo[4,3-d]benzo[f][1,4]oxazepine derivatives with anticonvulsant activity” (Eur J Med Chem, 2010).

Molecules are shown by their SMILES. Active and inactive are the calls of the source. Where only a bound is given, the exact number is not on record here.

The subject of data set [1] is Mus musculus. Briefly: Anticonvulsant activity in mouse assessed as protection against maximal electroshock-induced seizures at 300 mg/kg, ip measured after 4 hrs. Type of data set: functional, organism-based. Details: dose 300 mg/kg. Put shortly:
(§1)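 Phase-I MES screen in KunMing mice, 18–22 g. Compounds dissolved in DMSO and given i.p. at 30, 100 or 300 mg/kg. The MES test followed the NIH ADD protocol and was read at 0.5 h and 4 h after dosing. Six mice per group, scored as number protected/number tested.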
In general terms: In the maximal electroshock model the usual endpoint is tonic extension of the hind limbs.

Data set [2] deals with Mus musculus. Briefly: Anticonvulsant activity in ip dosed mouse assessed as protection against maximal electroshock-induced seizures. Type of data set: functional. Put shortly: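 KunMing mice, 18–22 g, compounds in DMSO, given i.p. at a range of doses, groups of 10. MES test per NIH ADD program. Read-out was seizure protection, with at least three points in the 10–90% range.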

The subject of data set [3] is Mus musculus. In words: Anticonvulsant activity in mouse assessed as protection against maximal electroshock-induced seizures at 100 mg/kg, ip measured after 0.5 hrs. Type of data set: functional, organism-based. Details: dose 100 mg/kg. Put shortly:
as §1

Data set [4] deals with Mus musculus. Briefly: Anticonvulsant activity in mouse assessed as protection against maximal electroshock-induced seizures at 30 mg/kg, ip measured after 4 hrs. Type of data set: functional, organism-based. Details: dose 30 mg/kg. Put shortly: as §1
Data set [5] deals with Mus musculus. In words: Anticonvulsant activity in mouse assessed as protection against maximal electroshock-induced seizures at 100 mg/kg, ip measured after 4 hrs. Details: dose 100 mg/kg. Type of data set: functional, organism-based. Put shortly: as §1
For data set [6], the system named is Mus musculus. In words: Anticonvulsant activity in mouse assessed as protection against maximal electroshock-induced seizures at 10 mg/kg, ip measured after 4 hrs. Type of data set: functional, organism-based. Also on record: dose 10 mg/kg.
Data set [7] is described as follows: Neurotoxicity in ip dosed mouse assessed as time spent on rotarod by rotarod test. Type of data set: toxicity, organism-based. As to conditions: in vivo. Put shortly:
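Rotarod neurotoxicity in KunMing mice, 18–22 g, compounds in DMSO given i.p. Mice were pretrained on a 3.2 cm diameter rod at 10 rpm. Toxicity was defined as failure to stay on the rod for at least 1 min in each trial.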

In data set [8] the test system is Mus musculus. Briefly: Anticonvulsant activity in mouse assessed as protection against maximal electroshock-induced seizures at 10 mg/kg, ip measured after 0.5 hrs. Type of data set: functional, organism-based. Details: dose 10 mg/kg.
For data set [9], the species on record is Mus musculus. In words: Protective index, ratio of TD50 for mouse by rotarod test to ED50 for mouse by MES test. Type of data set: functional. (Falling from the rotarod earlier than controls is read as motor impairment.)
The subject of data set [10] is Mus musculus. In words: Anticonvulsant activity in mouse assessed as protection against maximal electroshock-induced seizures at 30 mg/kg, ip measured after 0.5 hrs. Type of data set: functional, organism-based. Also on record: dose 30 mg/kg. Put shortly:
as §1

Turning to `COc1ccc(COc2ccc3c(c2)-c2nncn2CCO3)cc1`, the result with Mus musculus [1], in the data set on Mus musculus [4], in the data set with Mus musculus [5] and with Mus musculus [6] was inactive. In the data set on Mus musculus [2], the ED50 is greater than 100 mg/kg. Moreover, the result in the data set on Mus musculus [3] was Active.
In the case of `Brc1ccc(COc2ccc3c(c2)-c2nncn2CCO3)cc1`, the outcome with Mus musculus [1], with Mus musculus [4], in the data set on Mus musculus [5] and in the data set on Mus musculus [6] was inactive. In the data set on Mus musculus [2], the median effective dose (ED50) was greater than 100 mg/kg. In addition, in the data set with Mus musculus [3], the result was Active.
As for `CCCCCCOc1ccc2c(c1)-c1nncn1CCO2`, the outcome in the data set on Mus musculus [1], in the data set on Mus musculus [4], with Mus musculus [5] and with Mus musculus [6] was inactive. In addition, in [7], the TD50 turned out to be 60 mg/kg. Further, the ED50 with Mus musculus [2] came to 10 mg/kg. Also, the result in the data set on Mus musculus [8] and in the data set with Mus musculus [3] was Active. For the same molecule, the PI in the data set filed under Mus musculus [9] is reported as 6.
Turning to `Fc1ccccc1COc1ccc2c(c1)-c1nncn1CCO2`, the outcome in the data set on Mus musculus [1], with Mus musculus [4], in the data set on Mus musculus [5] and with Mus musculus [6] was inactive. In addition, the TD50 in [7] amounted to 91.3 mg/kg. The 50% effective dose (ED50) in the data set on Mus musculus [2] came out at 18 mg/kg. For the same molecule, the PI in the data set filed under Mus musculus [9] was 5.1. Moreover, the outcome in the data set with Mus musculus [3] and with Mus musculus [10] was Active.
`CCCCCCCCOc1ccc2c(c1)-c1nncn1CCO2`: the result with Mus musculus [1], with Mus musculus [4], in the data set with Mus musculus [5] and in the data set on Mus musculus [6] was inactive. Besides, in data set [7], the TD50 turned out to be 63.4 mg/kg. Also, the ED50 with Mus musculus [2] was 11 mg/kg. The result with Mus musculus [8] and with Mus musculus [3] was Active. For the same molecule, in the data set listed under Mus musculus [9], the PI is on record as 5.8.
For the molecule `CCCOc1ccc2c(c1)-c1nncn1CCO2`, the outcome in the data set with Mus musculus [1], in the data set with Mus musculus [4], with Mus musculus [5] and in the data set on Mus musculus [6] was inactive. In addition, the TD50 in data set [7] is 54.8 mg/kg. In the data set on Mus musculus [2], the 50% effective dose (ED50) was found to be 19 mg/kg. Also, the PI in the data set filed under Mus musculus [9] is 2.9. In addition, in the data set with Mus musculus [3], the result was Active.
With `COc1ccc2c(c1)-c1nncn1CCO2`, the result in the data set with Mus musculus [1], in the data set on Mus musculus [4], in the data set with Mus musculus [5] and with Mus musculus [6] was inactive. Also, the ED50 with Mus musculus [2] is greater than 100 mg/kg.
`Fc1ccc(COc2ccc3c(c2)-c2nncn2CCO3)cc1`: the result in the data set with Mus musculus [1], with Mus musculus [4], in the data set on Mus musculus [5] and in the data set on Mus musculus [6] was inactive. Further, in data set [7], the TD50 was 63.4 mg/kg. For the same molecule, the ED50 with Mus musculus [2] is 27.4 mg/kg. Further, the PI in the data set filed under Mus musculus [9] is reported as 2.3. The result with Mus musculus [3] was Active.
In the case of `Cc1ccc(COc2ccc3c(c2)-c2nncn2CCO3)cc1`, the outcome in the data set with Mus musculus [1], with Mus musculus [4], with Mus musculus [5] and in the data set with Mus musculus [6] was inactive. The ED50 in the data set on Mus musculus [2] was greater than 100 mg/kg. In addition, the result in the data set on Mus musculus [3] was Active.
Turning to `Clc1ccc(COc2ccc3c(c2)-c2nncn2CCO3)cc1`, the result with Mus musculus [1], in the data set on Mus musculus [4], in the data set with Mus musculus [5] and in the data set with Mus musculus [6] was inactive. Further, the TD50 in [7] turned out to be 110 mg/kg. The ED50 in the data set with Mus musculus [2] amounted to 60 mg/kg. Further, the PI in the data set listed under Mus musculus [9] amounted to 1.8. For the same molecule, the result in the data set on Mus musculus [3] was Active.
Regarding `Fc1cccc(COc2ccc3c(c2)-c2nncn2CCO3)c1`, the result in the data set on Mus musculus [1], in the data set on Mus musculus [4], in the data set with Mus musculus [5] and with Mus musculus [6] was inactive. Besides, the TD50 in data set [7] is 76 mg/kg. Besides, the ED50 with Mus musculus [2] was 23.7 mg/kg. For the same molecule, the PI in the data set filed under Mus musculus [9] came to 3.2. Moreover, the result in the data set on Mus musculus [3] was Active.
In the case of `CCCCCOc1ccc2c(c1)-c1nncn1CCO2`, the result with Mus musculus [1], with Mus musculus [4], in the data set with Mus musculus [5] and in the data set on Mus musculus [6] was inactive. Moreover, in data set [7], the TD50 came out at 60 mg/kg. Besides, the 50% effective dose (ED50) in the data set with Mus musculus [2] worked out at 15.8 mg/kg. Besides, the outcome in the data set with Mus musculus [8] and with Mus musculus [3] was Active. In addition, the PI in the data set filed under Mus musculus [9] is 3.8.
With `CCCCOc1ccc2c(c1)-c1nncn1CCO2`, the outcome in the data set with Mus musculus [1], with Mus musculus [4], with Mus musculus [5] and in the data set with Mus musculus [6] was inactive. Also, in data set [7], the TD50 was determined as 45.6 mg/kg. The ED50 in the data set with Mus musculus [2] is 11 mg/kg. For the same molecule, the outcome with Mus musculus [8] and in the data set on Mus musculus [3] was Active. Further, the PI in the data set listed under Mus musculus [9] is on record as 4.2.
For `Brc1cccc(COc2ccc3c(c2)-c2nncn2CCO3)c1`, the result in the data set with Mus musculus [1], in the data set on Mus musculus [4], in the data set with Mus musculus [5] and in the data set on Mus musculus [6] was inactive. Moreover, the TD50 in data set [7] worked out at 91.3 mg/kg. For the same molecule, the ED50 with Mus musculus [2] was found to be 25 mg/kg. In addition, the PI in the data set filed under Mus musculus [9] worked out at 3.6. Further, the result with Mus musculus [3] was Active.
For `Clc1ccccc1COc1ccc2c(c1)-c1nncn1CCO2`, the outcome in the data set with Mus musculus [1], in the data set on Mus musculus [4], in the data set on Mus musculus [5] and in the data set with Mus musculus [6] was inactive. For the same molecule, the TD50 in [7] turned out to be 91.3 mg/kg. The ED50 in the data set on Mus musculus [2] amounted to 38.3 mg/kg. Further, the PI in the data set listed under Mus musculus [9] was determined as 2.4. Also, the outcome in the data set with Mus musculus [3] was Active.
In the case of `CCOc1ccc2c(c1)-c1nncn1CCO2`, the outcome with Mus musculus [1], in the data set on Mus musculus [4], in the data set on Mus musculus [5] and in the data set with Mus musculus [6] was inactive. Further, the ED50 in the data set on Mus musculus [2] was greater than 100 mg/kg. The result with Mus musculus [3] was Active.
For the molecule `Clc1cccc(COc2ccc3c(c2)-c2nncn2CCO3)c1`, the outcome in the data set on Mus musculus [1], in the data set with Mus musculus [4], in the data set on Mus musculus [5] and in the data set with Mus musculus [6] was inactive. Also, the TD50 in [7] was 127 mg/kg. In the data set on Mus musculus [2], the ED50 was 82.2 mg/kg. The PI in the data set listed under Mus musculus [9] is 1.5. Moreover, the outcome with Mus musculus [3] was Active.
With `c1ccc(COc2ccc3c(c2)-c2nncn2CCO3)cc1`, the outcome with Mus musculus [1], with Mus musculus [4], in the data set with Mus musculus [5] and with Mus musculus [6] was inactive. Further, the TD50 in data set [7] is 76 mg/kg. The median effective dose (ED50) with Mus musculus [2] is 16.4 mg/kg. In the data set filed under Mus musculus [9], the PI amounted to 4.6. Further, the result with Mus musculus [3] and with Mus musculus [10] was Active.
For the molecule `Brc1ccccc1COc1ccc2c(c1)-c1nncn1CCO2`, the result in the data set on Mus musculus [1], in the data set on Mus musculus [4], in the data set with Mus musculus [5] and in the data set with Mus musculus [6] was inactive. In addition, the TD50 in [7] worked out at 110 mg/kg. The ED50 in the data set with Mus musculus [2] is 41.7 mg/kg. Further, in the data set filed under Mus musculus [9], the PI is listed as 2.6. Further, in the data set with Mus musculus [3], the outcome was Active.
